Test [1] has as its target Serotonin 2 (5-HT2) receptor (Rattus norvegicus, UniProt P30994+P08909+P14842). In words: Displacement of [3H]ketanserin from 5-hydroxytryptamine 2 receptor in rat cortical membranes. The class given is cell membranes, Membrane. In outline:
(§1)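 Radioligand displacement from rat brain membranes: 3H-ketanserin on cortical membranes (5-HT2), 3H-prazosin on whole brain membranes (alpha1), 3H-spiperone on striatal membranes (D2). Two full concentration-effect curves per compound, each with five test drug concentrations in triplicate spanning three decades. IC50 estimated from curves on a log-concentration scale. Outliers beyond 3 times the sd-ratio were discarded after extra determinations.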
In general terms: Loss of bound radioactivity is the signal in a displacement assay; it reports binding, not function.

The target in test [2] is T1, Adrenergic receptor alpha-1 (Rattus norvegicus, UniProt P15823+P23944+P43140).
T1 sequence (P15823 whole entry): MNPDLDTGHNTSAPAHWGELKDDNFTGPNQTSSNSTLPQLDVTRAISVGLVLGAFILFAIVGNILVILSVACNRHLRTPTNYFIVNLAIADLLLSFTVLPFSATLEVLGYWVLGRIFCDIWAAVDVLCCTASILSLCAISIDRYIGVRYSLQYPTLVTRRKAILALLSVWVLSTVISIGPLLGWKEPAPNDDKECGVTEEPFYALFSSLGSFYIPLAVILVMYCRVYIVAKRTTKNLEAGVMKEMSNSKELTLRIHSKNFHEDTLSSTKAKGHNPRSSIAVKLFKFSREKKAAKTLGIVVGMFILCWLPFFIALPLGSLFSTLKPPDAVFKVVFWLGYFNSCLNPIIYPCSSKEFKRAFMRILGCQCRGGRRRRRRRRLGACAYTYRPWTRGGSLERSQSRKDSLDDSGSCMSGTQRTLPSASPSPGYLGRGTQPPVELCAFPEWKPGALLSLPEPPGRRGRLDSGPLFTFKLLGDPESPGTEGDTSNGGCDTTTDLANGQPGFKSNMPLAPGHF
T1 sequence (P23944 whole entry): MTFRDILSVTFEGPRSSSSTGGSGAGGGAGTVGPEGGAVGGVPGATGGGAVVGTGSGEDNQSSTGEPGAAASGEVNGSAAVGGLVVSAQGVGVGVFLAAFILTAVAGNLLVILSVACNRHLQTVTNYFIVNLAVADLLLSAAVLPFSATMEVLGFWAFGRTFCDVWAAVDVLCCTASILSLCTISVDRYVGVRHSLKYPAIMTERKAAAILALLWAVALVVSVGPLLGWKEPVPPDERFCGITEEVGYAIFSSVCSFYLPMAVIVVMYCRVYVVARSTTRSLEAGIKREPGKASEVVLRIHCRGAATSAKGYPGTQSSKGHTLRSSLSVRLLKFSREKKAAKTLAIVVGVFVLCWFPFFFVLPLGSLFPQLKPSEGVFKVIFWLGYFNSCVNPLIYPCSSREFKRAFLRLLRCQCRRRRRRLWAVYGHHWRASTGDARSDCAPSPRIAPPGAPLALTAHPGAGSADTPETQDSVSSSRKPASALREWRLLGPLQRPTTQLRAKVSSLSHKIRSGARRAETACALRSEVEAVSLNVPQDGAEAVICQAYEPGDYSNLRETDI
T1 sequence (P43140 whole entry): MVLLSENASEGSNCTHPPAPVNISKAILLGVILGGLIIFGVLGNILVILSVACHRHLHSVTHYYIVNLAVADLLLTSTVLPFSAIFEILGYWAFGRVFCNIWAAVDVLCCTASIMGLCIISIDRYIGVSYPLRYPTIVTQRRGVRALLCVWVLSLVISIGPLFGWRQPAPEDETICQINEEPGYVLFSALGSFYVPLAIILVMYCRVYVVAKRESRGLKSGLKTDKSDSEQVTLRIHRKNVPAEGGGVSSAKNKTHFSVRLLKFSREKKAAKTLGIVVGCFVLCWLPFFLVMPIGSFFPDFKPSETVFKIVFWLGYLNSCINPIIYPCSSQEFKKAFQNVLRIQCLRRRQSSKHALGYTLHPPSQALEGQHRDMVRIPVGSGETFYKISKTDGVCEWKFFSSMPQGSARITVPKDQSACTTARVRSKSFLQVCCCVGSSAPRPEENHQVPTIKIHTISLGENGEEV
Put plainly: Displacement of [3H]prazosin from alpha-1 adrenoceptors in whole rat brain membranes. Type of test: cell membranes. The gist of the method: as §1

Test [3] is filed under the species Rattus norvegicus. Put plainly: Tested for inhibition of pergolide-induced rotation in 6-OH-DA-lesioned rats after 2 hr. The class given is functional. In outline:
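Unilateral 6-OHDA-lesioned rats were given test drug sc 2 h before pergolide (0.05 µmol/kg, sc), which induces contralateral circling. Each dose's effect was expressed as percent of the mean of control sessions held 1 week before and 1 week after the test session in the same rat. At least four rats per dose; ED50 by log-probit analysis.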

For test [4], the species on record is Rattus norvegicus. In words: Tested for inhibition of quipazine-induced head twitches in rats after 2 hours of pretreatment. The class given is functional. In outline:
(§2)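 Test drug was given sc or po to rats 2 or 24 h before quipazine (15 µmol/kg, sc). Head twitches were counted 30-40 min after quipazine, at least four animals per dose. Counts were expressed as percent of a quipazine-only control group.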

The species named for test [5] is Rattus norvegicus. Put plainly: Tested for inhibition of quipazine-induced head twitches in rats after 24 hours of pretreatment. Type of test: functional. In outline: as §2
The next test has as its target D(2) dopamine receptor (Rattus norvegicus, UniProt P61169). Put plainly: Displacement of [3H]spiperone from dopamine D2 receptors in rat striatal membranes. The class given is cell membranes, Membrane. The gist of the method:
as §1

The species entered for test [6] is Rattus norvegicus. Put plainly: Inhibition of quipazine-induced head twitches in rats after 2 hrs of pretreatment. Type of test: functional. The gist of the method: as §2
Test [7] is filed under the species Rattus norvegicus. Put plainly: Tested for inhibition of quipazine-induced head twitches after 24 hours of pretreatment. Type of test: functional. The gist of the method: as §2
Test [8] is filed under the species Rattus norvegicus. Put plainly: Tested for inhibition of dopamine uptake in rat brain membranes. Type of test: functional, Membrane.
For test [9], the species on record is Rattus norvegicus. In words: Tested for inhibition of norepinephrine uptake in rat brain membranes. The class given is functional, Membrane.
Setting [10] is: Rattus norvegicus, read-out: ED50.

As usually defined, the IC50 is the concentration at which inhibition is half-maximal.

Where “and” joins values, the source holds several entries; their conditions need not be identical. Equal values may be shown once. Where only a bound is given, the exact number is not on record here.

Sequence of D(2) dopamine receptor (P61169 whole entry): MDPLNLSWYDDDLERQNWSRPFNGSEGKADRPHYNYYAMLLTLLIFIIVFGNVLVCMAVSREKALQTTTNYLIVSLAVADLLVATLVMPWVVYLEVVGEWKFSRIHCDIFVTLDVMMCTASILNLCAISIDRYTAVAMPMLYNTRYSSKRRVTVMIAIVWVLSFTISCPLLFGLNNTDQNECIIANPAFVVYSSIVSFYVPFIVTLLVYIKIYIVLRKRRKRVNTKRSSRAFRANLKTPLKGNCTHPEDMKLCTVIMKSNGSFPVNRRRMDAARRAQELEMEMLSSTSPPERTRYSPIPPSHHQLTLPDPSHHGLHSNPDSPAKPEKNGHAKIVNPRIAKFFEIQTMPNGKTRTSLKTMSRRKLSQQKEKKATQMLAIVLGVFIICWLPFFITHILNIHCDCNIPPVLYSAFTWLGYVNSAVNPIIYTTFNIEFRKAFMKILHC

For `Fc1ccc(C2CC(N3CCN(CCN4CCNC4=S)CC3)c3ccc(Cl)cc32)cc1.O=C(O)/C=C\C(=O)O` (stereo unspecified), the IC50 was found to be 1.5 nM in test [1] and 52 nM in test [2]. Moreover, the ED50 was over 14 µmol/kg in the test filed under Rattus norvegicus [3], 0.077 µmol/kg in the test filed under Rattus norvegicus [4] and 1.4 µmol/kg in the test filed under Rattus norvegicus [5].
As for `Fc1ccc(C2CC(N3CCN(CCN4CCN=C4S)CC3)c3ccc(F)cc32)cc1.O=C(O)/C=C\C(=O)O.O=C(O)/C=C\C(=O)O` (stereo unspecified), the values for the IC50 (in test [1]; in [2]; on D(2) dopamine receptor) were 1.5 nM, 110 nM and 230 nM, respectively. In addition, the ED50 in the test listed under Rattus norvegicus [3] was over 15 µmol/kg; in the test filed under Rattus norvegicus [6] (setting [10]) it was 0.12 µmol/kg; in the test filed under Rattus norvegicus [7], 0.62 µmol/kg.
In the case of `Cc1ccc2c(c1)C(c1ccc(F)cc1)CC2N1CCN(CCO)CC1.O=C(O)/C=C\C(=O)O.O=C(O)/C=C\C(=O)O` (stereo unspecified), the IC50 came to 12 nM in test [1], 270 nM in [2] and 1100 nM at D(2) dopamine receptor. Besides, the ED50 in the test listed under Rattus norvegicus [6] (setting [10]) is over 2.1 µmol/kg.
For `O=C(O)/C=C\C(=O)O.O=C(O)/C=C\C(=O)O.Oc1nc2ccccc2n1CCN1CCN(C2CC(c3ccc(F)cc3)c3cc(Cl)ccc32)CC1` (stereo unspecified), in that order: 5.6 nM, 66 nM, 110 nM and 0.21 µmol/kg.
On to `O=C(O)/C=C\C(=O)O.O=C(O)/C=C\C(=O)O.O=C1NCCN1CCCN1CCN(C2CC(c3ccc(F)cc3)c3cc(Cl)ccc32)CC1` (stereo unspecified), for which the values for the IC50 (in test [1]; in [2]; at D(2) dopamine receptor) were 10 nM, 73 nM and 160 nM, respectively. The ED50 in the test filed under Rattus norvegicus [6] (setting [10]) was 0.91 µmol/kg.
`O=C(O)/C=C\C(=O)O.O=C(O)/C=C\C(=O)O.OCCN1CCN(C2CC(c3ccc(F)cc3)c3cccc(Cl)c32)CC1` (stereo unspecified): the IC50 is 15 nM in [1], 38 nM in [2] and 46 nM at D(2) dopamine receptor. The ED50 in the test filed under Rattus norvegicus [6] (setting [10]) amounted to 1.3 µmol/kg.
The corresponding values for `OCCN1CCN(C2CC(c3ccc(F)cc3)c3ccc(Cl)cc32)CC1` (stereo unspecified) are 2.6 nM, 26 nM, 20 nM and 0.039 µmol/kg.
For `OCCN1CCN(C2CC(c3ccc(F)cc3)c3c(Cl)cccc32)CC1` (stereo unspecified), in that order: 40 nM, 30 nM, 220 nM and 0.82 µmol/kg.
Regarding `Cl.Cl.OCCN1CCN(C2CC(c3ccc(F)cc3)c3cc(F)ccc32)CC1` (single isomer, unassigned; (+)), the half-inhibitory concentration (IC50) in test [1] amounted to 12 nM; in [2], 72 nM; at D(2) dopamine receptor, 330 nM. Further, the ED50 in the test filed under Rattus norvegicus [6] came to 0.33 µM/kg.
Take `Cl.Cl.Fc1ccc(C2CC(N3CCN(CCN4CCCNC4=S)CC3)c3ccc(F)cc32)cc1` (single isomer, unassigned; (+)): the IC50 in [1] stood at 0.95 nM; in test [2], 43 nM; at D(2) dopamine receptor it was 140 nM. Also, the results for the ED50 in the test listed under Rattus norvegicus [3], in the test filed under Rattus norvegicus [6] (setting [10]) and in the test filed under Rattus norvegicus [7] were over 37 µmol/kg, 0.017 µmol/kg and 0.011 µmol/kg, respectively.
On to `O=C(O)/C=C\C(=O)O.O=C(O)/C=C\C(=O)O.O=C1NCCCN1CCN1CCN(C2CC(c3ccc(F)cc3)c3cc(F)ccc32)CC1` (single isomer, unassigned; (+)), for which the IC50 in [1] was 1.1 nM; in test [2], 41 nM; on D(2) dopamine receptor, 280 nM. Further, the ED50 is over 15 µmol/kg in the test listed under Rattus norvegicus [3]; 0.029 µM/kg and 0.07 µM/kg in the test listed under Rattus norvegicus [6].
With `Cl.Cl.OCCN1CCN(C2CC(c3ccc(F)cc3)c3cc(Cl)ccc32)CC1` (single isomer, unassigned; (+)), the values for the concentration for half-maximal inhibition (IC50) (in test [1]; in [2]; on D(2) dopamine receptor) were 230 nM, 2500 nM and 6300 nM, respectively. Further, in the test filed under Rattus norvegicus [6], the ED50 was over 2.8 µM/kg.
Take `O=C(O)/C=C\C(=O)O.O=C(O)/C=C\C(=O)O.O=C1NCCCN1CCN1CCN(C2CC(c3ccc(F)cc3)c3cc(Cl)ccc32)CC1` (single isomer, unassigned; (-)): the IC50 turned out to be 1.3 nM in test [1], 62 nM in test [2] and 94 nM on D(2) dopamine receptor. Also, the ED50 was over 15 µmol/kg in the test listed under Rattus norvegicus [3], 0.11 µmol/kg in the test listed under Rattus norvegicus [6] (setting [10]) and 0.072 µmol/kg in the test listed under Rattus norvegicus [5].
As for `CC(C)N1CCN(CCN2CCN(C3CC(c4ccc(F)cc4)c4cc(Cl)ccc43)CC2)C1=O.O=C(O)/C=C\C(=O)O.O=C(O)/C=C\C(=O)O` (single isomer, unassigned; (-)), the IC50 in [1] was determined as 1.1 nM; in test [2], 210 nM; at D(2) dopamine receptor, 200 nM; in the test filed under Rattus norvegicus [8] it was 1900 nM; in the test filed under Rattus norvegicus [9], 2900 nM. The ED50 in the test filed under Rattus norvegicus [3] is over 14 µmol/kg.
On to `Cl.Cl.OCCN1CCN(C2CC(c3ccc(F)cc3)c3cc(Cl)ccc32)CC1` (single isomer, unassigned; (-)), for which the 50% inhibitory concentration (IC50) in test [1] turned out to be 11 nM; in test [2], 210 nM; at D(2) dopamine receptor, 370 nM. The ED50 in the test listed under Rattus norvegicus [6] was 0.86 µM/kg.
For `CC(C)N1CCN(CCN2CCN(C3CC(c4ccc(F)cc4)c4cc(Cl)ccc43)CC2)C1=O.O=C(O)/C=C\C(=O)O.O=C(O)/C=C\C(=O)O` (stereo in doubt; (+)-20), the IC50 in test [1] came out at 75 nM; in test [2], 340 nM; on D(2) dopamine receptor, 1300 nM; in the test filed under Rattus norvegicus [8], 70 nM; in the test listed under Rattus norvegicus [9], 50 nM. The ED50 in the test listed under Rattus norvegicus [6] was over 7 µM/kg.
For the compound `Cl.Cl.OCCN1CCN(C2CC(c3ccc(F)cc3)c3cc(F)ccc32)CC1` (stereo in doubt; (-)-13), the IC50 in test [1] came out at 500 nM; in test [2], 1100 nM; on D(2) dopamine receptor, 22000 nM. Besides, the ED50 in the test filed under Rattus norvegicus [6] was over 2.8 µM/kg.
On to `Cl.Cl.Fc1ccc(C2CC(N3CCN(CCN4CCCNC4=S)CC3)c3ccc(Cl)cc32)cc1` (stereo in doubt; (-)-39), for which the IC50 is 0.75 nM in test [1], 67 nM in [2] and 33 nM on D(2) dopamine receptor. The ED50 in the test listed under Rattus norvegicus [3] was over 18 µmol/kg; in the test filed under Rattus norvegicus [6] (setting [10]), 0.041 µmol/kg; in the test listed under Rattus norvegicus [7], 0.021 µmol/kg.
In the case of `O=C1NCCN1CCN1CCN([C@@H]2C[C@@H](c3ccc(F)cc3)c3ccccc32)CC1` [IRINDALONE], in test [2], the 50% inhibitory concentration (IC50) turned out to be 2.6 nM. The ED50 in the test listed under Rattus norvegicus [3] was 7.4 µmol/kg; in the test filed under Rattus norvegicus [6] (setting [10]), 0.58 µmol/kg; in the test listed under Rattus norvegicus [7], 0.75 µmol/kg.
In the test listed under Rattus norvegicus [3], `Cc1nc2sccn2c(=O)c1CCN1CCC(=C(c2ccc(F)cc2)c2ccc(F)cc2)CC1` [RITANSERIN] had an ED50 of over 21 µmol/kg.

Values taken from ChEMBL document CHEMBL1126803, “Stereospecific and selective 5-HT2 antagonism in a series of 5-substituted trans-1-piperazino-3-phenylindans” (J Med Chem, 1993).
